No end group written: not given here.
Key:
Rac1 [1] = biological target: Rac1 (Homo sapiens, UniProt P63000); test: SPR binding of peptide to immobilized Rac1
HEK-293 cells = test: MTT cell viability assay, HEK-293; assay type: cell-based; settings: 25-500 μm FGDWS, 24, 48 and 72 h
How it was run: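 HEK-293 cells (DMEM, 10% FBS, passage 28–33) were seeded at 4 × 10^3 per well and adhered overnight. Test compound was added at 25, 50, 100, 150, 300 and 500 for 24, 48 and 72 h at 37 °C, 5% CO2. MTT (5 mg/ml) was incubated for 4 h, medium removed and DMSO added. Absorbance at 570 nm gave percent viability.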

MCF-7 cells [2] = test: MTT cell viability assay, MCF-7; assay type: cell-based; settings: 24, 48 and 72 h
MDA-MB-231 cells [3] = test: MTT cell viability assay, MDA-MB-231; assay type: cell-based; settings: 24, 48 and 72 h
How it was run: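 MDA-MB-231 cells (passage 28–33; DMEM with 10% FBS and 1% penicillin/streptomycin) were seeded at 5 × 10^3 per well and left overnight. Four test compound doses were added for 24, 48 or 72 h at 37 °C in 5% CO2. MTT (5 mg/ml solution) was added for 4 h, medium removed, formazan dissolved in DMSO and read at 570 nm. Results were expressed as percent viability.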

MCF-7 cells [4] = test: Cell migration; assay type: cell-based; settings: after 48 h and 72 h
How it was run: (§1)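 Cells were seeded at 0.2 × 10^6 per 35 mm dish in DMEM with 10% FBS and left to adhere overnight at 37 °C in 5% CO2. Monolayers were scratched with a sterile pipette tip and imaged at time zero. They were then treated: control, 0.05% DMSO vehicle, three test compound levels, doxorubicin, and doxorubicin plus the top level. The scratched area was re-imaged at 24, 48 and 72 h.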

MDA-MB-231 cells [5] = test: Cell migration; assay type: cell-based; settings: after 48 h and 72 h
How it was run: as §1

[6] = test system: Caspase 3/7 in MCF-7 cells; test: Caspase glow 3/7 assay, MCF-7; assay type: cell-based; settings: p ≤ 0.0001
MCF-7 cells [7] = test: Annexin V-FITC / PI assay, flow cytometry, MCF-7; assay type: cell-based; settings: 72 h
How it was run: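 Test compound given to MCF-7 cells (0.2 × 10^6 per 35 mm dish) in these treatment groups: control, 0.05% DMSO vehicle, three test compound levels, doxorubicin, and doxorubicin plus the top level. Cells were trypsinized, washed twice in PBS and resuspended in binding buffer. Annexin V-FITC was added for 10 min, then PI (from a 50 µg/ml stock) for 20 min. Flow cytometry quadrants gave early apoptotic, late apoptotic, necrotic and healthy fractions.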

MDA-MB-231 cells [8] = test: Annexin V-FITC / PI assay, flow cytometry, MDA-MB-231; assay type: cell-based
How it was run: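 Cells were seeded at 0.2 × 10^6 per 35 mm dish and treated per group: control, vehicle (0.05% DMSO), test compound P1 75, P2 150, P3 300, Dox 0.2, or Dox + P3. They were then trypsinized, washed twice in PBS and resuspended in 1X binding buffer. Staining was annexin V-FITC for 10 min, then PI (50 µg/ml stock) for 20 min. Flow cytometry gave four-quadrant populations.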

Rac1 [9] = test: Western blot, Rac1 expression; assay type: cell-based, human; settings: for % change of protein expression: vs CT; for Rac1 expression (in words): 48 and 72 h
How it was run: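 MCF-7 cells (DMEM, 10% FBS) were treated per group for 48 and 72 h. Lysate protein was measured by BCA, and 30 µg was run on 10% SDS-PAGE and transferred to PVDF. Blots were blocked in 5% milk/TBS-T for 2 h. Rabbit anti-Rac1 (1:250) and GAPDH (1:500) antibodies were applied overnight at 4 °C, then 2 h at room temperature. HRP secondary (1:4000) and ECL detection followed, with band densitometry.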

VEGF = test: Western blot, VEGF expression; assay type: cell-based, human; settings: MCF-7 and MDA-MB-231; after treatments
How it was run: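 MCF-7 and MDA-MB-231 lysates were taken 48 h and 72 h after the treatment groups. Protein was quantified by BCA and 30 µg run on 10% SDS-PAGE, then transferred to PVDF. Membranes were blocked 2 h in 5% milk in TBS-T. Mouse anti-human VEGF (1:300, in 5% BSA TBS-T) was applied overnight at 4 °C, then 2 h at room temperature. Detection used HRP goat anti-mouse (1:4000) and ECL, with band densitometry.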

Rac1 [10] = test: Rac1 concentration in serum and tumor tissue of mice by SPR; assay type: in vivo, Swiss Albino mice; settings: tumor tissue lysate; 300 μm FGDWS; Mean ± SD; p-value 0.0001
P38α = test: p38α concentration in serum and tumor tissue of mice by SPR; assay type: in vivo, Swiss Albino mice; settings: 300 μm FGDWS, Mean ± SD
Phospho-p38α (Y-182) = test: Phospho-p38α concentration in serum and tumor tissue of mice by SPR; assay type: in vivo, Swiss Albino mice; settings: 300 μm FGDWS, Mean ± SD, p-value 0.0001
Phospho-LIMK1 (T-508) = test: Phospho-LIMK1 concentration in serum and tumor tissue of mice by SPR; assay type: in vivo, Swiss Albino mice; settings: 300 μm FGDWS, Mean ± SD
Phospho-Cofilin1 (S-3) = test: Phospho-Cofilin1 concentration in serum and tumor tissue of mice by SPR; assay type: in vivo, Swiss Albino mice; settings: 300 μm FGDWS, Mean ± SD
[11] = MCF-7, 48 h, P3 300 μm / Dox 0.2 μm / Dox + P3 0.2 μm + 300 μm
[12] = MCF-7, 72 h, P3 300 μm / Dox 0.2 μm / Dox + P3 0.2 μm + 300 μm
[13] = tumor tissue lysate, p-value 0.001

## FGDWS [FGDWS]
Rac1 [1]
  Kd: 807 nM
Rac1 [1]; SPR, Rac1 immobilized on CM5 (4000 RU), BIAevaluation 3.0
  KA (association constant): 1.24e+06 M⁻¹
HEK-293 cells
  toxic effect on normal cells: no toxic effect
MCF-7 cells [2]
  cell viability, dose and time dependence: decreased in dose dependent manner with time
MDA-MB-231 cells [3]
  cell viability, dose and time dependence: decreased in dose dependent manner with time
MCF-7 cells [4]
  rate of cell proliferation and migration (ranking): slowest in Dox + P3 followed by Dox, P3, P2 and P1
MDA-MB-231 cells [5]
  rate of cell proliferation and migration (ranking): slowest in Dox + P3 followed by Dox, P3, P2 and P1
[6]; MCF-7, 48 h, P1 75 μm
  fold change in RLU with respect to control (caspase 3/7): 0.24
[6]; MCF-7, 48 h, P2 150 μm
  fold change in RLU with respect to control (caspase 3/7): 0.402
[6]; [11]
  fold change in RLU with respect to control (caspase 3/7): 0.93
[6]; MCF-7, 72 h, P1 75 μm
  fold change in RLU with respect to control (caspase 3/7): 0.33
[6]; MCF-7, 72 h, P2 150 μm
  fold change in RLU with respect to control (caspase 3/7): 0.47
[6]; [12]
  fold change in RLU with respect to control (caspase 3/7): 0.66
MCF-7 cells [7]
  population of apoptotic cells, dose dependence: increased with increasing FGDWS doses P1 to P3
MDA-MB-231 cells [8]; 72 h
  population of apoptotic cells, dose dependence: increased with increasing FGDWS doses P1 to P3
MDA-MB-231 cells [8]; higher dose of peptide (P3 300 μm), or in combination with Dox
  apoptotic cell population: 38.3%
Rac1 [9]; MCF-7, 48 h, P1 75 μm
  % change of protein expression: 1.08%
Rac1 [9]; [11]
  % change of protein expression: 25.84%
Rac1 [9]; MCF-7, 72 h, P1 75 μm
  % change of protein expression: 12.74%
Rac1 [9]; [12]
  % change of protein expression: 31.23%
Rac1 [9]; MCF-7
  Rac1 expression (in words): downregulated significantly with increase in concentration of peptide dose from P1 to P3
Rac1 [9]; MDA-MB-231, 48 h, P1 75 μm
  % change of protein expression: 21.41%
Rac1 [9]; MDA-MB-231, 48 h, P3 300 μm / Dox 0.2 μm / Dox + P3 0.2 μm + 300 μm
  % change of protein expression: 36.01%
Rac1 [9]; MDA-MB-231, 72 h, P1 75 μm
  % change of protein expression: 15.03%
Rac1 [9]; MDA-MB-231, 72 h, P3 300 μm / Dox 0.2 μm / Dox + P3 0.2 μm + 300 μm
  % change of protein expression: 48.31%
Rac1 [9]; MDA-MB-231
  Rac1 expression (in words): downregulated significantly with increase in concentration of peptide dose from P1 to P3
VEGF
  VEGF expression (in words): downregulated after treatments with peptide and Dox
Rac1 [10]
  Rac1 concentration: 0.72 ± 0.02 ng/µL
P38α; serum, day 45, p-value 0.004
  P38α concentration: 3.13 ± 0.96 ng/µL
P38α; [13]
  P38α concentration: 0.97 ± 0.06 ng/µL
Phospho-p38α (Y-182); serum, day 45
  Phospho-p38α concentration: 2.66 ± 0.16 ng/µL
Phospho-p38α (Y-182); tumor tissue lysate
  Phospho-p38α concentration: 2.77 ± 0.11 ng/µL
Phospho-LIMK1 (T-508); serum, day 45, p-value 0.008
  Phospho-LIMK1 concentration: 7.58 ± 2.25 ng/µL
Phospho-LIMK1 (T-508); [13]
  Phospho-LIMK1 concentration: 8.01 ± 1.22 ng/µL
Phospho-Cofilin1 (S-3); serum, day 45, p-value 0.006
  Phospho-Cofilin1 concentration: 8.35 ± 1.15 ng/µL
Phospho-Cofilin1 (S-3); [13]
  Phospho-Cofilin1 concentration: 7.14 ± 1.34 ng/µL
